Laboratory results reported in ChEMBL document CHEMBL1125029, “Chemical and biochemical studies of 2-propynylpyrrolidine derivatives. Restricted-rotation analogues of N-methyl-N-(1-methyl-4-pyrrolidino-2-butynyl)acetamide (BM-5)” (J Med Chem, 1990).

Assays:
[1] = biological target: Muscarinic receptor M1 and M2 (Rattus norvegicus) (UniProt P08482+P10980); assay: The agonist ratio as the ratio of Ki against [3H]QNB to that of [3H]-CD; format: functional
[2] = biological target: Muscarinic acetylcholine receptor; assay: Binding activity to the muscarinic acetylcholine receptor in rat cortex, assayed using [3H]CD as a radioligand.; format: tissue-based
Outline: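 Male Wistar rat cerebral cortex homogenate in 10 mM Na/K phosphate pH 7.4, diluted 1:300 (wet wt/v), ~0.75 mg protein per 2.0 mL. 1 nM radioligand (55.5 Ci/mmol), prepared fresh in buffer. Competitor 10^-12 to 10^-3 M. Nonspecific binding with 10 μM atropine. Rapid filtration on PEI-treated filters, scintillation counting. Apparent Ki by one-site competitive nonlinear regression.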

[3] = biological target: Muscarinic acetylcholine receptor; assay: Binding activity to the muscarinic acetylcholine receptor in rat cortex, assayed using [3H]PZ as a radioligand.; format: tissue-based
Outline: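 Rat (male Wistar, 200-250 g) cortex homogenized in ice-cold Na/K phosphate buffer pH 7.4, diluted 1:400, ~0.55 mg protein per 2.0 mL. 0.1 nM radioligand (84.1 Ci/mmol), made fresh just before use. Unlabeled competitor at final 10^-12 to 10^-3 M. 10 μM atropine for nonspecific. Filtered, counted by liquid scintillation. One-site competitive fit gives apparent Ki.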

[4] = biological target: Muscarinic acetylcholine receptor; assay: Binding activity against Muscarinic acetylcholine receptor in rat cortex, using [3H]QNB as a radioligand.; format: tissue-based
Outline: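 Competitor at final 10^-12 to 10^-3 M. 10 μM atropine defines nonspecific binding. Filtration on PEI-soaked GF/B filters, scintillation counting. Apparent Ki from one-site competitive nonlinear fit.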

[5] = biological target: Muscarinic acetylcholine receptor; assay: Binding activity to muscarinic acetylcholine receptor in rat heart, assayed using [3H]QNB as a radioligand in the presence of Gpp(NH)p.
Outline: (§1)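 Male Wistar rat heart ventricles flushed, minced, Polytron-homogenized in 10 mM Na/K phosphate pH 7.4, spun 48000 g 15 min 4 °C, resuspended, gauze-filtered, diluted 1:750, 0.15-0.2 mg protein/2.0 mL. 10 μM Gpp(NH)p added to homogenate for line 3. Competitor 10^-12 to 10^-3 M. 10 μM atropine nonspecific. Filtration, scintillation counting. Ki from one-site fit.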

[6] = biological target: Muscarinic acetylcholine receptor; assay: Binding activity to muscarinic acetylcholine receptor in rat heart, assayed using [3H]-QNB as a radioligand.; outline: as §1
[7] = biological target: T1, Muscarinic acetylcholine receptor M1 (Rattus norvegicus) (UniProt P08482); assay: Muscarinic 1 receptor agonistic activity as the selectivity ratio of Ki against [3H]-QNB to that of [3H]PZ; format: functional
T1 sequence (whole entry): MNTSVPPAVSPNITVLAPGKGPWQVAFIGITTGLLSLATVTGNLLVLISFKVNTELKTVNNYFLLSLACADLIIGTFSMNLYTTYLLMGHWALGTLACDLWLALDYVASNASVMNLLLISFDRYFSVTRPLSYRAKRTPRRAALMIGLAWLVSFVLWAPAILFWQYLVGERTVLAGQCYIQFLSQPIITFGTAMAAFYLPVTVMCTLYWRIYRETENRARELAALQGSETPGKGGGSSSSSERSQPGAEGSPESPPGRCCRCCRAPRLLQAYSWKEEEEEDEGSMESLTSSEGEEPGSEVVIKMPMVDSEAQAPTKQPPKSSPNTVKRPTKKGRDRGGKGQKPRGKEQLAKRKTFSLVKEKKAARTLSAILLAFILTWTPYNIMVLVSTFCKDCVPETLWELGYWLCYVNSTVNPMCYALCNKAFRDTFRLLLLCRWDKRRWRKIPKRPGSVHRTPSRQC

[8] = biological target: T1, Muscarinic acetylcholine receptor M1 (Rattus norvegicus); assay: Muscarinic 1 receptor agonistic activity as the selectivity ratio of Ki against [3H]-QNB+ Gpp(NH)p to that of [3H]PZ; format: functional
[9] = biological target: T2, Muscarinic acetylcholine receptor M2 (Rattus norvegicus) (UniProt P10980); assay: Muscarinic 2 receptor agonistic activity was determined as the selectivity ratio of Ki against [3H]QNB+ Gpp(NH)p to that of [3H]QNB; format: functional
T2 sequence (whole entry): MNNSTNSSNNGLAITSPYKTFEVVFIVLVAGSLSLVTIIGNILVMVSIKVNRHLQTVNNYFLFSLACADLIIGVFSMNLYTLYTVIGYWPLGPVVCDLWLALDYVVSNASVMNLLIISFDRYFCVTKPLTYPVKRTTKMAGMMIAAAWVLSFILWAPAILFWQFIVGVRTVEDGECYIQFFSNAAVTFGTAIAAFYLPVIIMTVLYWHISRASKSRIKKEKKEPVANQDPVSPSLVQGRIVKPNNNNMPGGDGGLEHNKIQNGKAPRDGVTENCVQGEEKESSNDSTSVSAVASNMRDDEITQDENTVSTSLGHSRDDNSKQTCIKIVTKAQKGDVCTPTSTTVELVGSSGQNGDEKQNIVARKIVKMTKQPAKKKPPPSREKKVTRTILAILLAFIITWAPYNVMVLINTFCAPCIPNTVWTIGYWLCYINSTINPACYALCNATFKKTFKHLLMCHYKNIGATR

Ratio [1]	Ki [2] [nM]	Ki [3] [nM]	Ki [4] [nM]	Ki [5] [nM]	Ki [6] [nM]	Ratio [7]	Ratio [8]	Ratio [9]	SMILES
0.8	440	140	360	1070	1230	8.8	7.6	0.9	Cl.O=C(N1CCC[C@@H]1C#CCN1CCCC1)C(F)(F)F
0.4	1440	1480	620	5750	4420	3	3.9	1.3	COC(=O)N1CCC[C@H]1C#CCN1CCCC1
1	450	170	430	1630	610	3.6	9.6	2.7	CC(=O)N1CCC[C@@H]1C#CCN1CCCC1.Cl
1.6	2220	3100	3450	8860	6400	2.1	2.9	1.4	Cl.O=C(N1CCC[C@H]1C#CCN1CCCC1)C(F)(F)F
1.5	530	1590	810	5060	2940	1.8	3.2	1.7	COC(=O)N1CCC[C@@H]1C#CCN1CCCC1

More lines, now with the values behind:

SMILES	Ratio [1]	Ki [2] [nM]	Ki [3] [nM]	Ki [4] [nM]	Ki [5] [nM]	Ki [6] [nM]	Ratio [7]	Ratio [8]	Ratio [9]
O=C1CCCN1CC#CCN1CCCC1 [OXOTREMORINE]	120	0.5	140	60	140	4	0.03	1	35
CC(=O)N1CCC[C@@H]1C#CCN(C)C	8.4	1650	5250	13800	42400	11800	2.2	8.1	3.6
CCOC(=O)N1CCC[C@@H]1C#CCN1CCCC1	2.3	510	190	1160	1040	940	4.9	5.5	1.1
CN(C)CC#C[C@@H]1CCCN1C(=O)OC(C)(C)C	3.5	3300	9040	11400	14100	13400	1.5	1.6	1.1
O=CN1CCC[C@@H]1C#CCN1CCCC1	0.7	3350	1180	2390	3120	3260	2.7	2.5	1
CS(=O)(=O)N1CCC[C@@H]1C#CCN1CCCC1.Cl	1	1980	4110	1920	13400	5910	1.4	3.3	2.3
CC(=O)N1CCC[C@@H]1C#CC[N+](C)(C)C	20.3	110	1630	2230	5470	2070	1.3	3.4	2.6
CC(C)(C)OC(=O)N1CCC[C@@H]1C#CCN1CCCC1	3	220	420	660	1960	1320	3.1	4.7	1.5
